From PubChem BioAssay
MLL AF4-AF9 inh: inhibitors of AF4 peptide binding to AF9, primary screen, biochemical, AlphaScreen, biotin-AF4 peptide, FLAG-AF9, single point; inhibition, % at 10 µM; Protein AF-9 (Homo sapiens), P42568; AID 651704, 2012; actives 0.47% (n = 350,000);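 active means every replicate reaching a set inhibition limit, whatever the replicate mean, cut at about 25% in these data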;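 further: 0% = plate neutral control median and 100% = total signal loss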
Target sequence (P42568 whole entry, looked up): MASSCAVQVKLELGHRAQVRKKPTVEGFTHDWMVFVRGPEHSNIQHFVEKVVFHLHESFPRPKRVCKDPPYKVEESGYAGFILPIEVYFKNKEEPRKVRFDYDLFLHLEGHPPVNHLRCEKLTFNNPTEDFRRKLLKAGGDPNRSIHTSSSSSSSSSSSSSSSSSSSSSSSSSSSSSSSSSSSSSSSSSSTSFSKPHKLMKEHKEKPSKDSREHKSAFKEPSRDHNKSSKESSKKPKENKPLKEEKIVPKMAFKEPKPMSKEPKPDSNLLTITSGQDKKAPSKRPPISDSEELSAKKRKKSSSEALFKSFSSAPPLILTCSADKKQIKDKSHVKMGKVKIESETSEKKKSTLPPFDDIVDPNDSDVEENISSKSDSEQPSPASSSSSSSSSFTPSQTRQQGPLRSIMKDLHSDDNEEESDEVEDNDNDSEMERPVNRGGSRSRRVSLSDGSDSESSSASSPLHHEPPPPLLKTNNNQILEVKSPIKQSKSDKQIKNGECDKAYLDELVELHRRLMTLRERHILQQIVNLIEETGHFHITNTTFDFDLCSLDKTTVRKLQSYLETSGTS
E-selectin induc: E-selectin induction in HUVECs, primary screen, imaging, HUVEC, immunofluorescence imaging, single point. P16581. normalized: neutral wells 0, TNF-alpha wells 100. activation, % at 7.58 µM. actives 0.37% (n = 260,000);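 active means mean E-selectin-positive cell signal at least 10% of the positive control, reached in at least 60% of replicates, without over 20% cell loss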
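Test system: HUVEC | Signal: Immunofluorescence imaging | Read-out: Percent E-selectin-positive cells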
rRNA inh HTS: reduced GFP signal of wild-type E. coli, primary screen, bacterial rRNA inhibitor project, GFP/RFP fluorescence, OD600, single point; E. coli WT GFP vs humanized-ribosome RFP mutants, 24 h; active compounds read low; DMSO median 0, no signal -100; GFP signal change (wild-type ribosome), % (concentration not given with the values); actives 1.6% (n = 350,000); AID 720706, 2013;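 active means significant combined selectivity score with lowered wild-type GFP, culture density cut under 30%, mutant RFP and density less affected; inactive means any of these conditions unmet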
RAD52 inh: RAD52 DNA annealing inhibitors, primary screen, biochemical, FRET, single point, set 2 | recombinant RAD52 DNA annealing, FRET fluorescence | DNA repair protein RAD52 homolog (Homo sapiens), P43351 | actives 0.46% (n = 360,000) | inhibition, % at 18.7 µM;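 active means every replicate showing at least 50% inhibition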
INS-1E GSIS act: GLuc luminescence reporter in INS-1E cells, primary screen for activators of glucose-dependent secretion of insulin; INS-1E GLuc reporter insulin secretion, 2-3 h; actives 0.61% (n = 370,000); activation, % at 16.6 µM;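 active means lowest replicate activation of at least 40%, so every replicate reaches that level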;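 further: 0% = median of neutral control wells and 100% = median of IBMX positive control wells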
RAD54 inh: inhibitors of human RAD54 branch migration, primary screen, biochemical, fluorescence, single point. DNA repair and recombination protein RAD54-like (Homo sapiens), Q92698. RAD54 Holliday junction branch migration, FAM/BHQ fluorescence. inhibition, % at 10.4 µM. actives 0.14% (n = 360,000). AID 602329, 2012;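 active means mean normalized replicate activity at least 40 and at least half of replicates scoring 40 or more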;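 further: 0% = median of neutral control wells and 100% = median of positive control wells; inhibitors cause a drop in the FAM fluorescence signal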
* marks the source's active call; other numbers are inactive results; . = not tested or not shown. Rows were chosen to be rich in hits. Some 2.6% of all compounds tested hit in one or more screens of this group.

SMILES | MLL AF4-AF9 inh | E-selectin induc | rRNA inh HTS | RAD52 inh | INS-1E GSIS act | RAD54 inh
Cc1ccc(NC(=O)C(=O)NCC2OCCc3ccccc32)cc1 (centres undefined) | -1.8 | 0.6 | 21.1 | -3.7 | 41.2 | 2.6
O=C(O)c1cccc(CN2C(=O)S/C(=C/c3ccccc3[N+](=O)[O-])C2=O)c1 | . | . | -22.2* | -26.9 | -17.8 | .
CC(=O)Nc1ccc(-c2csc(Nc3cc(C)ccn3)n2)cc1 | 1.6 | -0.1 | -47.8* | -20.7 | -13.0 | -9.5
NC(=O)c1cc2cc(Cl)ccc2o/c1=N/NC(=O)c1cccs1 | -0.6 | -0.1 | 11.9 | -9.1 | 42.7* | -4.9
COCc1cn(CC[C@H]2CC[C@H](NC(=O)Nc3ccc(F)cc3)[C@H](CO)O2)nn1 | -0.4 | 1.6 | 2.3 | -2.1 | -6.1 | -0.7
Cn1c(=O)c(C#N)c(-c2ccc(F)cc2)c2cc(C(=O)c3cc(Cl)cc(Cl)c3O)cnc21 | 3.7 | 0.6 | -28.0* | -15.7 | -22.0 | -11.5
O=C(C[n+]1cccc(CNC(=O)c2ccc(OC(F)F)cc2)c1)Nc1ccc(F)cc1 | 1.6 | -2.4 | -18.6* | 2.7 | 20.0 | .
O=C(CCCCCNC(=O)c1ccccc1Br)N=Nc1c(O)[nH]c2ccccc12 | 4.1 | 88.1* | 0.0 | -4.4 | 0.1 | .
Cc1ccc(S(=O)(=O)N[C@H]2CC[C@H](CCNC(=O)Nc3ccc(Cl)cc3)O[C@@H]2CO)cc1 | 13.4 | -0.1 | -2.2 | 12.8 | -21.1 | 0.5
O=C(C[C@H]1CC[C@@H](NC(=O)Nc2ccccc2F)[C@@H](CO)O1)NCc1ccccc1 | -0.5 | -0.2 | -3.9 | 2.6 | -6.3 | 8.9
CCC(=O)N1[C@H](CO)[C@H](c2ccc(-c3ccccc3)cc2)[C@H]1CNC(=O)COC | -12.9 | 0.1 | -6.6 | -24.2 | 4.6 | .
O=C(C[C@@H]1C=C[C@@H](NC(=O)CC2CC2)[C@@H](CO)O1)NCc1ccc(Cl)cc1 | -3.6 | -0.4 | 2.6 | 5.2 | -7.0 | -9.3
CCOC(=O)c1c(C)[nH]c(C(=O)COC(=O)c2cnc(C)cn2)c1C | . | . | . | . | . | 1.9
Nc1ccc2c(c1)C(=O)c1ccc(Cl)cc1-2 | 10.0 | 1.1 | -5.0 | -13.0 | . | 10.9
O=C(C[C@@H]1CC[C@H]2[C@@H](COC[C@H](O)CN2Cc2ccccc2)O1)N1CCOCC1 | -5.3 | -0.2 | -0.3 | -6.8 | 1.5 | 4.4
COCC#Cc1ccc2c(c1)O[C@H](CN(C)C(=O)CN(C)C)[C@H](C)CN([C@@H](C)CO)S2(=O)=O | -1.8 | 1.0 | 3.3 | -22.3 | 5.6 | -1.2
C[C@@H]1CN([C@@H](C)CO)C(=O)c2cc(NS(=O)(=O)c3cn(C)cn3)ccc2O[C@H]1CN(C)S(=O)(=O)c1cn(C)cn1 | . | -0.3 | 3.6 | . | 25.3 | .
COc1ccccc1N1CCN(/N=C\c2sccc2C)CC1 | 30.4* | -5.5 | -27.6* | -10.6 | -10.1 | .
N=c1ccn(CC(=O)c2ccc(-c3ccccc3)cc2)cc1 | 1.6 | 0.1 | -41.1* | 28.3 | -25.4 | .
Cc1ccc(NC(=S)NC2CCSc3ccccc32)cc1 (centres undefined) | 2.9 | 14.4 | -44.3* | -19.5 | . | 1.1
COc1ccc(C(=O)Nc2ccc3c(c2)C(=O)N(C)C[C@@H](OC)[C@@H](C)CN[C@H](C)CO3)cc1 | -2.0 | 0.0 | -2.3 | -3.1 | 9.0 | 0.3
CCOC(=O)Cc1csc(NC(=S)NC(=O)c2ccccc2C)n1 | -1.0 | . | -19.9* | 5.6 | -11.8 | 3.4
COc1ccc(Nc2c3c(nc4ccccc24)CCC3)cc1 | 9.3 | -0.1 | -5.6 | 33.7 | 74.1* | 28.2
C(=N\Nc1nc2ccccc2[nH]1)/c1ccc2c(c1)OCO2 | 4.4 | 2.1 | -50.1 | -4.8 | -6.4 | .
CCn1c(=O)c2cc(C(=O)NCCCOC)sc2c2ccccc21 | -1.7 | 53.2* | -16.1 | 6.4 | . | 12.3
COc1ccccc1-c1ccc(SCc2cccc(F)c2)nn1 | -4.0 | 22.4 | -29.5* | -38.2 | 6.8 | .
COc1cccc(/C=N/Nc2nc3ccccc3[nH]2)c1OC | 5.0 | -0.1 | -24.6* | -5.3 | . | .
CN1CCCN(c2ccc([N+](=O)[O-])cc2)CC1 | 28.3* | . | 6.3 | -0.8 | . | .
